# Compounds with a hit are over-represented: about 2.3% of the library has one in this group of screens.
# TRPC6 inh – inhibitors of mouse TRPC6 channel; HEK293-TRPC6, membrane potential dye, ACh-evoked depolarization; stronger effect = lower value; B-score at 10 µM; 1.1% of 310,000 active; AID 2553;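 active = B-score under library mean minus 3 SD, initial fluorescence not abnormally high, positive integrated signal ratio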;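 note: B-score derived from integrated fluorescence ratio over the kinetic read; more negative B-score means stronger inhibition of depolarization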
# Target sequence (Q61143 whole entry, looked up): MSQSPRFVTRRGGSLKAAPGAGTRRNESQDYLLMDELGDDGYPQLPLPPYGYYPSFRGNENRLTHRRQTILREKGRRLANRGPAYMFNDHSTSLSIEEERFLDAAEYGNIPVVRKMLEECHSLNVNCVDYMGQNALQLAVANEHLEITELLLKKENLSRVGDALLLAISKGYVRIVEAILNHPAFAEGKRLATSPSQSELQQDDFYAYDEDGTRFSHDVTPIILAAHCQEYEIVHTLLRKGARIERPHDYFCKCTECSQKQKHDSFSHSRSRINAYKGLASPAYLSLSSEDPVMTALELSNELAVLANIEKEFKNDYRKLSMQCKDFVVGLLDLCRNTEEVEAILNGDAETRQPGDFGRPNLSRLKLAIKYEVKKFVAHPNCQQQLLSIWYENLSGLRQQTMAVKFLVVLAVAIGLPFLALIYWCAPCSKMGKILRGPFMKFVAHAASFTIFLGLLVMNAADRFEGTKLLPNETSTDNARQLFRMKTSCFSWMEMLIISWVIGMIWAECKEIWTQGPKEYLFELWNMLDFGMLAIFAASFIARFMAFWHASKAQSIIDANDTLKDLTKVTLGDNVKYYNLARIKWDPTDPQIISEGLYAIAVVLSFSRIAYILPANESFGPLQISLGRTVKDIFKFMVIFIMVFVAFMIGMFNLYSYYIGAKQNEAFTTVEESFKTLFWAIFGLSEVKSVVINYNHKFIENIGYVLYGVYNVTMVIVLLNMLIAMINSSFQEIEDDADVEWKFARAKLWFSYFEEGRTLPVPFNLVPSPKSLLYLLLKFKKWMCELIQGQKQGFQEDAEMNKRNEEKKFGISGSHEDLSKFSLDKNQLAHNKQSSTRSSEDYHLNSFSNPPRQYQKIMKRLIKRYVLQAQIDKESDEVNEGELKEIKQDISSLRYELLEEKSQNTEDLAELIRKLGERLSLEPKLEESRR
# TRPC4 inh – blocks the mouse TRPC4 cation channel; HEK293 TRPC4beta/mu-opioid, DAMGO-evoked Fluo4 calcium flux; stronger effect = lower value; 0.39% of 300,000 active; B-score at 10 µM;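 active = B-score over 3 SD under the library average, no early fluorescence shift, positive overall ratio signal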
#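 Material: HEK293 cells with stable TRPC4beta plus mu-opioid receptor expression; probe or stimulus: DAMGO in two steps, submaximal then maximal; technique: Fluo4 calcium fluorescence by kinetic imaging, 5 s 1 Hz baseline; measure: integrated fluorescence ratio relative to baseline, converted to per-well B score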
# TRPC4 potent – allosteric potentiators of mouse TRPC4 channel. Q9QUQ5. HEK293 TRPC4beta/mu-opioid, DAMGO EC20, Fluo-4 Ca2+ flux; stronger effect = higher value. B-score at 10 µM. 0.42% of 310,000 active. AID 2227;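 active = B-score of calcium response area above 5 SD of library B-scores, with initial fluorescence ratio within 5 SD of library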;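 note: B-score of integrated fluorescence ratio over time as area under calcium response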
# TRPC4 act – activators of mouse TRPC4 channel | B-score at 10 µM | 0.49% of 310,000 active | HEK293 TRPC4beta/mu-opioid, Fluo4 calcium fluorescence; stronger effect = higher value | Q9QUQ5;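 active = B-score above 5 SD of library B-scores, and initial fluorescence ratio not above library mean plus 5 SD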;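 note: positive B-score marks a calcium rise read as TRPC4 activation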
#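 Assay system: HEK293 cells stably co-expressing mouse TRPC4beta and mu-opioid receptor / Timing: Fluo4 dye loading 45 min at room temperature, 110 s recording / Signal: Fluo4 calcium-sensitive dye fluorescence, kinetic, 1 Hz baseline / Read-out: integrated baseline-normalised fluorescence ratio, converted to per-well B score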
# TRPC6 activator – activators of mouse TRPC6 channel; HEK293-TRPC6 membrane potential dye fluorescence; stronger effect = higher value; AID 2550; 0.13% of 310,000 active; B-score at 10 µM; Q61143;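 active = B-score of the integrated fluorescence ratio above library mean plus 3 SD, and starting fluorescence ratio within library mean plus 5 SD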;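 note: higher score means more depolarization so channel activation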
# * marks the source's active call; other numbers are inactive results; i = inactive.
SMILES,TRPC6 inh,TRPC4 inh,TRPC4 potent,TRPC4 act,TRPC6 activator
FC(F)(F)c1cnc(N2CCN(C(=S)NCc3ccccc3)CC2)c(Cl)c1,i,i,i,i,i
Cc1c(S(=O)(=O)N2CCCCC2)c(=O)n(C)c(=O)n1C,i,i,i,i,i
COc1cccc(NC(=O)CSc2nnc3ccc(-c4ccncc4)nn23)c1,i,i,i,i,i
COc1ccc(NC(=O)C(CC(=O)O)Cc2ccc(C)cc2)cc1 (stereo not given),i,i,i,i,i
O=C(CCS(=O)(=O)c1ccc(Br)cc1)NCc1ccc(F)cc1,i,i,i,i,i
Cc1cc(OCCCn2ccnc2)ccc1C(C)C,i,i,i,i,i
COc1ccc(C2(c3ccc(O)cc3O)CC(c3ccccc3Cl)NC(=S)N2)cc1 (stereo not given),i,i,11*,i,i
OCC1(CCCc2ccccc2)CCN(Cc2cc(F)ccc2F)CC1,i,-7*,i,i,i
CCCCCCCn1c2c(c(=N)c3c1CCC3)CCCC2,-6*,i,i,i,i
O=C1CCC(C(=O)OCC(=O)N2N=C3/C(=C/c4ccccc4)CCCC3C2c2ccccc2)N1 (stereo not given),i,i,i,i,i
CC[n+]1c(C=C2C=C(C)OC(C)=C2)sc2ccccc21,i,-8*,i,i,i
COc1ccccc1N1CCN(CC(C)N(C(=O)C2CCCCC2)c2ccccn2)CC1 (stereo not given),i,-6*,i,i,i
CC(=O)c1ccc(OCCCC(=O)OCC(=O)Nc2ccc3[nH]c(=O)[nH]c3c2)cc1,i,i,i,i,i
COc1ccc(C(=O)NC(=S)NNC(=O)Cc2cccs2)cc1,i,i,i,49*,i
CCOC(=O)c1sc2ncnc(N3CCN(C(=O)OCC)CC3)c2c1C,i,i,i,i,i
COc1cccc(/C=N/NC(=O)Cn2ccnc2C)c1,i,i,i,i,i
COc1cc(NC(=O)CCC(=O)c2cccs2)cc(OC)c1,i,i,i,i,i
O=c1oc2cc(Br)ccc2n1Cc1ccccc1,i,i,i,i,i
O=C(CCc1ccc(Oc2cc([N+](=O)[O-])cc([N+](=O)[O-])c2)cc1)N1CCCCCC1,i,-6*,i,75*,i
CCOC(=O)C1(CCOc2ccccc2)CCN(Cc2cccc3c2OCO3)CC1,i,-7*,i,i,i
COc1ccc(CCNc2oc(-c3ccc(OC)c(OC)c3)nc2C#N)cc1,i,i,i,i,i
COCCN(C(=O)COC(=O)Cc1ccc(Cl)cc1Cl)c1c(N)n(Cc2ccccc2)c(=O)[nH]c1=O,i,i,i,i,i
Cc1ccc(NC(=O)CCN2CCC(Cc3ccccc3)CC2)cc1,i,i,i,96*,i
CCCCCn1c(=O)[nH]c2cc(C(=O)NCCN(CC)CC)ccc2c1=O,i,i,14*,i,i
COc1ccc(C(=O)NNC(=S)NC(=O)c2ccc(F)cc2)cc1Br,i,i,i,49*,i
C/C=C(\C)CN1CCC(n2nccc2NC(=O)CCc2ccccc2)CC1,i,-6*,i,46*,i
CN(CCc1ccccn1)S(=O)(=O)c1ccccc1F,i,i,i,79*,i
O=C(NC(=S)NC1CCS(=O)(=O)C1)c1ccccc1Br (stereo not given),i,i,i,i,i

# Screens as filed in PubChem BioAssay.
